Experimental data taken from ChEMBL document CHEMBL1833907, “Triterpenoid constituents from the roots of Paeonia rockii ssp. rockii” (J Nat Prod, 2011).
Active and inactive are the calls of the source. The calls are words filed in the database; no cut-off is given here.

How the values were obtained:
Format in all cases: functional, cell-based
[1] = test system: M14; assay: Cytotoxicity against human M14 cells after 48 hrs by MTT assay; details: M14, 48 h
How it was run: (§1)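 M-14 melanoma cells grown in DMEM with 2 mM L-glutamine, 10% heat-inactivated FBS and 1% penicillin/streptomycin, used for at most 10 passages. Cells were seeded at 3 × 10^3 per well, given serial dilutions (1–50 μM) and incubated 48 h at 37 °C in humidified 5% CO2. Viability was read by MTT at 620 nm.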

[2] = test system: M14; assay: Cytotoxicity against human M14 cells at 1 to 50 uM after 48 hrs by MTT assay; how it was run: as §1
[3] = test system: M14; assay: Induction of apoptosis in human M14 cells assessed as increase in hypodiploid cells after 24 hrs using propidium iodide staining by flow cytometry
How it was run: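 M-14 melanoma cells (DMEM, 2 mM L-glutamine, 10% heat-inactivated FBS, 1% penicillin/streptomycin, 37 °C, humidified 5% CO2, ≤10 passages) incubated 24 h with serial dilutions of compounds (1–50 μM). Nuclei stained with propidium iodide and analysed by flow cytometry. Apoptosis is taken as the percentage of hypodiploid nuclei versus untreated control. Three experiments, each in triplicate, means ± SEM.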

[4] = test system: M14; assay: Induction of apoptosis in human M14 cells assessed as activation of caspase-3 at 50 uM after 8 to 24 hrs by Western blot analysis
[5] = test system: M14; assay: Induction of apoptosis in human M14 cells assessed as activation of caspase-3 at 50 uM after 24 hrs by Western blot analysis presence of polycaspase inhibitor z-VAD-fmk
[6] = test system: M14; assay: Induction of apoptosis in human M14 cells assessed as increase in hypodiploid cells up to 25 uM after 24 hrs using propidium iodide staining by flow cytometry
How it was run: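 M-14 cells were treated with 1–50 μM for 24 h, then collected and stained with propidium iodide. The percentage of hypodiploid (apoptotic) nuclei was measured by flow cytometry against untreated controls. Values are means ± SEM of three experiments run in triplicate.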

| SMILES | IC50 [1] | Activity [2] | other results |
| --- | --- | --- | --- |
| C=C(C)[C@@H]1CC[C@]2(C(=O)O)CC[C@]3(C)[C@H](CC[C@@H]4[C@@]5(C)CC[C@H](O)[C@@](C)(CO)[C@@H]5CC[C@]43C)[C@@H]12 | 50 µM | – | – |
| C=C1CC[C@@]23CC[C@]4(C)[C@@](OC2=O)([C@@H]3C1)[C@H]1O[C@H]1[C@@H]1[C@@]2(C)CC[C@H](O)[C@@](O)(CO)[C@@H]2CC[C@]14C | – | inactive | – |
| C=C1CC[C@]2(C(=O)O)CC[C@]3(C)C(=CC[C@@H]4[C@@]5(C)CC[C@H](O)C(C)(C)[C@@H]5CC[C@]43C)[C@@H]2C1 | – | inactive | – |
| C=C1CC[C@]2(C(=O)O)CC[C@]3(C)C(=CC[C@@H]4[C@@]5(C)CC[C@H](O)[C@](C)(O)[C@@H]5CC[C@]43C)[C@@H]2C1 | – | inactive | – |
| CC1(C)[C@@H](O)CC[C@]2(C)[C@H]3C=CC4=C(O)C(=O)C(=O)[C@@]4(C)[C@]3(C)CC[C@@H]12 | – | inactive | – |
| COc1ccc(C(C)=O)c(O)c1 | – | inactive | – |
| C[C@@]12CC(=O)[C@H]3C[C@]1(O)O[C@H](O2)[C@@H]3COC(=O)c1ccccc1 | – | inactive | – |
| C[C@@]12C[C@@]3(O)O[C@@H](O1)[C@]1(COC(=O)c4ccccc4)[C@@H]3C[C@]12O[C@@H]1O[C@H](COC(=O)c2ccccc2)[C@@H](O)[C@H](O)[C@H]1O | – | inactive | – |
| O=C(O)c1ccccc1 | – | inactive | – |
| C=C(C)[C@@H]1CC[C@]2(C(=O)O)CC[C@]3(C)[C@H](CC[C@@H]4[C@@]5(C)CC[C@H](O)C(C)(C)[C@@H]5CC[C@]43C)[C@@H]12 [BETULINIC ACID] | 50 µM | – | Activity [3]: Dose-dependent effect; Activity [4]: Active; Activity [5]: inactive |
| CC1(C)CC[C@]2(C(=O)O)CC[C@]3(C)C(=CC[C@@H]4[C@@]5(C)CC[C@H](O)[C@@](C)(CO)[C@@H]5CC[C@]43C)[C@@H]2C1 [HEDERAGENIN] | 58 µM | – | Activity [6]: Active; Activity [4]: Active; Activity [5]: inactive |
| COc1cc2c(cc1O)[C@H](CO)[C@H](c1ccc(CCCO)c(OC)c1)O2 [LAWSONICIN] | 100 µM | – | – |
| CC1(C)CC[C@]2(C(=O)O)CC[C@]3(C)C(=CC[C@@H]4[C@@]5(C)CC[C@H](O)C(C)(C)[C@@H]5CC[C@]43C)[C@@H]2C1 [OLEANOLIC_ACID] | 82 µM | – | Activity [6]: Active; Activity [4]: Active; Activity [5]: inactive |
